This note sets out measurements from ChEMBL document CHEMBL1806394, “Synthesis, in vitro evaluation and molecular docking studies of new triazole derivatives as antifungal agents” (2011).

Assay type in all cases: functional
Experiment [1] relates to Candida albicans. Description: Antifungal activity against Candida albicans SC5314 by micro-broth dilution method. The essentials:
(§1)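 MIC80 determined by broth microdilution following NCCLS methods. C. albicans SC5314 and Y0109 and C. neoformans BLS108 served as quality-control strains and were included in every assay. Fluconazole, itraconazole, voriconazole and amphotericin B were run as positive controls.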

In experiment [2] the test system is Candida albicans. Briefly: Antifungal activity against Candida albicans Y0109 by micro-broth dilution method. The essentials: as §1
In general terms: In broth dilution the organism is exposed to a series of concentrations in liquid medium.

The subject of another experiment is Candida tropicalis. Briefly: Antifungal activity against Candida tropicalis by micro-broth dilution method. The essentials:
as §1

The next experiment has as its system Candida parapsilosis. Briefly: Antifungal activity against Candida parapsilosis by micro-broth dilution method. The conditions noted are these: Lodderomyces parapsilosis. The essentials: as §1
The next experiment has as its system Kluyveromyces marxianus. Description: Antifungal activity against Candida kefyr by micro-broth dilution method.
The next experiment has as its system Cryptococcus neoformans. Description: Antifungal activity against Cryptococcus neoformans BLS108 by micro-broth dilution method. The method, boiled down: as §1
Another experiment concerns Trichophyton rubrum. Description: Antifungal activity against Trichophyton rubrum by micro-broth dilution method. The essentials: as §1
The next experiment concerns Aspergillus fumigatus. Description: Antifungal activity against Aspergillus fumigatus by micro-broth dilution method. The essentials: as §1

Values after ≈ are worked out from the molar mass of the structure shown. Where only a bound is given, the exact number is not on record here.

One may read the MIC80 as the lowest concentration that inhibits either 80% of growth or 80% of the strains tested, depending on the study. Regarding `COc1ccc(C(=O)Nc2ccc(-n3cnn(CC(O)(Cn4cncn4)c4ccc(F)cc4F)c3=O)cc2)cc1` (single isomer, unassigned), the MIC80 against Candida albicans [1] was 1 µg/mL (≈ 1.83 µM); in the experiment with Candida albicans [2] it was 1 µg/mL (≈ 1.83 µM); in the experiment on Candida tropicalis it was 4 µg/mL (≈ 7.31 µM); in the experiment with Candida parapsilosis, 1 µg/mL (≈ 1.83 µM); against Kluyveromyces marxianus, 16 µg/mL (≈ 29.2 µM); in the experiment on Cryptococcus neoformans it was over 64 µg/mL. Besides, the MIC80 with Trichophyton rubrum and in the experiment with Aspergillus fumigatus was over 64 µg/mL throughout.
As to `CCCc1ccc(C(=O)Nc2ccc(-n3cnn(CC(O)(Cn4cncn4)c4ccc(F)cc4F)c3=O)cc2)cc1` (single isomer, unassigned), the MIC80 in the experiment on Candida albicans [1] was 0.0039 µg/mL (≈ 0.00697 µM); against Candida albicans [2], 1 µg/mL (≈ 1.79 µM); in the experiment on Candida tropicalis, 1 µg/mL (≈ 1.79 µM); against Candida parapsilosis it was 4 µg/mL (≈ 7.15 µM); against Kluyveromyces marxianus, over 64 µg/mL; against Cryptococcus neoformans it was over 64 µg/mL. Also, the MIC80 in the experiment on Trichophyton rubrum and against Aspergillus fumigatus was over 64 µg/mL in each case.
Turning to `Cc1ccc(/C=C/C(=O)Nc2ccc(-n3cnn(CC(O)(Cn4cncn4)c4ccc(F)cc4F)c3=O)cc2)cc1` (single isomer, unassigned), the MIC80 is 1 µg/mL (≈ 1.79 µM) in the experiment on Candida albicans [1]; 4 µg/mL (≈ 7.17 µM) in the experiment on Candida albicans [2]; 4 µg/mL (≈ 7.17 µM) against Candida tropicalis; over 64 µg/mL with Candida parapsilosis; over 64 µg/mL in the experiment with Kluyveromyces marxianus; over 64 µg/mL in the experiment with Cryptococcus neoformans. Moreover, the MIC80 in the experiment on Trichophyton rubrum and against Aspergillus fumigatus was over 64 µg/mL each time.
As to `CCCCc1ccc(C(=O)Nc2ccc(-n3cnn(CC(O)(Cn4cncn4)c4ccc(F)cc4F)c3=O)cc2)cc1` (single isomer, unassigned), the MIC80 against Candida albicans [1] was 0.0156 µg/mL (≈ 0.0272 µM); against Candida albicans [2], 0.0156 µg/mL (≈ 0.0272 µM); in the experiment with Candida tropicalis, 0.25 µg/mL (≈ 0.436 µM); against Candida parapsilosis, 0.0625 µg/mL (≈ 0.109 µM); in the experiment with Kluyveromyces marxianus, over 64 µg/mL; against Cryptococcus neoformans, over 64 µg/mL. Also, the MIC80 with Trichophyton rubrum and in the experiment on Aspergillus fumigatus was over 64 µg/mL each time.
For `O=C(/C=C/c1ccc(F)cc1)Nc1ccc(-n2cnn(CC(O)(Cn3cncn3)c3ccc(F)cc3F)c2=O)cc1` (single isomer, unassigned), the MIC80 in the experiment with Candida albicans [1], in the experiment on Candida albicans [2], in the experiment on Candida tropicalis, with Candida parapsilosis, against Kluyveromyces marxianus and against Cryptococcus neoformans was over 64 µg/mL throughout. In addition, the MIC80 in the experiment with Trichophyton rubrum and in the experiment with Aspergillus fumigatus was over 64 µg/mL each time.
In the case of `O=C(Nc1ccc(-n2cnn(CC(O)(Cn3cncn3)c3ccc(F)cc3F)c2=O)cc1)c1ccccc1F` (single isomer, unassigned), the MIC80 in the experiment with Candida albicans [1] is 0.0625 µg/mL (≈ 0.117 µM); in the experiment on Candida albicans [2], 4 µg/mL (≈ 7.47 µM); with Candida tropicalis, 0.0625 µg/mL (≈ 0.117 µM); in the experiment with Candida parapsilosis, 0.0156 µg/mL (≈ 0.0291 µM); against Kluyveromyces marxianus, 1 µg/mL (≈ 1.87 µM); against Cryptococcus neoformans, 64 µg/mL (≈ 120 µM). Moreover, the MIC80 in the experiment with Trichophyton rubrum is 16 µg/mL (≈ 29.9 µM); against Aspergillus fumigatus it was over 64 µg/mL.
With `CCC(C)n1ncn(-c2ccc(N3CCN(c4ccc(OCC5COC(Cn6cncn6)(c6ccc(Cl)cc6Cl)O5)cc4)CC3)cc2)c1=O` (configuration not stated) [ITRACONAZOLE], the MIC80 with Candida albicans [1], in the experiment with Candida albicans [2], in the experiment with Candida tropicalis, with Candida parapsilosis, against Kluyveromyces marxianus and against Cryptococcus neoformans was 0.0625 µg/mL (≈ 0.0886 µM) each time. The MIC80 against Trichophyton rubrum and in the experiment with Aspergillus fumigatus was 0.0625 µg/mL (≈ 0.0886 µM) each time.
As to `O=C(/C=C/c1ccccc1[N+](=O)[O-])Nc1ccc(-n2cnn(CC(O)(Cn3cncn3)c3ccc(F)cc3F)c2=O)cc1` (single isomer, unassigned), the MIC80 was 1 µg/mL (≈ 1.7 µM) against Candida albicans [1]; 1 µg/mL (≈ 1.7 µM) in the experiment on Candida albicans [2]; 1 µg/mL (≈ 1.7 µM) with Candida tropicalis; 1 µg/mL (≈ 1.7 µM) against Candida parapsilosis; over 64 µg/mL in the experiment on Kluyveromyces marxianus; over 64 µg/mL against Cryptococcus neoformans. The MIC80 against Trichophyton rubrum and against Aspergillus fumigatus was over 64 µg/mL throughout.
Turning to `Cc1ccccc1C(=O)Nc1ccc(-n2cnn(CC(O)(Cn3cncn3)c3ccc(F)cc3F)c2=O)cc1` (single isomer, unassigned), the MIC80 was 0.25 µg/mL (≈ 0.47 µM) in the experiment on Candida albicans [1]; 0.0625 µg/mL (≈ 0.118 µM) with Candida albicans [2]; 1 µg/mL (≈ 1.88 µM) against Candida tropicalis; 0.0156 µg/mL (≈ 0.0293 µM) against Candida parapsilosis; over 64 µg/mL against Kluyveromyces marxianus; over 64 µg/mL against Cryptococcus neoformans. The MIC80 against Trichophyton rubrum and in the experiment on Aspergillus fumigatus was over 64 µg/mL each time.
